According to ChEMBL document CHEMBL1135439, “Imidazo[2,1-i]purin-5-ones and related tricyclic water-soluble purine derivatives: potent A(2A)- and A(3)-adenosine receptor antagonists” (J Med Chem, 2002):
pKi: −log10 of the molar value. Values after ≈ are worked out from the molar mass of the structure shown.

Columns and labels:
Adenosine receptor A2a [1] = target: T1, Adenosine receptor A2a (Rattus norvegicus, UniProt P30543); test: Binding affinity to the adenosine A2A receptor by displacement of [3H]CGS-21680 in rat brain striatal membrane; type: cell membranes
[2] = Water solubility of the compound; type: ADME; settings: read-out: S
[3] = target: Adenosine receptor A2a (Rattus norvegicus) (UniProt P30543); test: (§1) Inhibition against A2A-Adenosine Receptor of rat PC12 cell membranes (functional antagonist activity); type: cell-based; settings: PC-12
Adenosine receptor A1 [4] = target: T2, Adenosine receptor A1 (Rattus norvegicus, UniProt P25099); type: cell membranes, Brain
T2 sequence (P25099 whole entry): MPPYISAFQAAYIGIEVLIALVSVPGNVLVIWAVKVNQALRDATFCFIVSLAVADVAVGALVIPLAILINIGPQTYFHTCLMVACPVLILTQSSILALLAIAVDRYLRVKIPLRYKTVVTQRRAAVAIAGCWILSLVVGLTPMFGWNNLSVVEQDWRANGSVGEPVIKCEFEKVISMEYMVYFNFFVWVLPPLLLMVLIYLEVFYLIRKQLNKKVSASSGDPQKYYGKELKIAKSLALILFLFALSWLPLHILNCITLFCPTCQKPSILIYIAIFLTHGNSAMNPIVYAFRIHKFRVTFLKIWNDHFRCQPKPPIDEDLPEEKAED

[5] = target: T3, Adenosine receptor A2b (Mus musculus) (UniProt Q60614); test: (§2) Inhibition against A2B-Adenosine Receptor in mouse NIH 3T3 fibroblast cell membranes (functional antagonist activity); type: cell-based
T3 sequence (whole entry): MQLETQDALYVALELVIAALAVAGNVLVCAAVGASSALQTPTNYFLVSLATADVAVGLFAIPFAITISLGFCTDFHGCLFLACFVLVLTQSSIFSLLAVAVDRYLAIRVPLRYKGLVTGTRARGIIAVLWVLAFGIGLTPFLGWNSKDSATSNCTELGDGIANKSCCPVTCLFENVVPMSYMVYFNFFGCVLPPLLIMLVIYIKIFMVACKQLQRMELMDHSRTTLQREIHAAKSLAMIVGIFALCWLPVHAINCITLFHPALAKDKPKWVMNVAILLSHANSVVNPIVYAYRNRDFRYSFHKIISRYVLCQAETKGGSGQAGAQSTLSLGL
Summary of the method: (§3)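 Adenylate cyclase assay measuring antagonism of NECA-stimulated AC in rat PC12 membranes (A2A) or NIH 3T3 fibroblast membranes (A2B). KB was obtained from the Schild equation, using the ratio of NECA EC50 values with and without antagonist.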

[6] = target: T4, Adenosine receptor A1 (Rattus norvegicus) (UniProt P25099); test: (§4) Inhibition against Adenosine A1 receptor of rat fat cell membranes (functional antagonist activity)
T4 sequence (whole entry): T2 sequence (P25099 whole entry)

Adenosine receptor A3 = target: T5, Adenosine receptor A3 (Homo sapiens, UniProt P0DMS8); test: Binding affinity against human recombinant Adenosine A3 receptor stably expressed in HEK293 cells by displacing [125I]AB-MECA radioligand; type: cell-based
T5 sequence (P0DMS8 whole entry): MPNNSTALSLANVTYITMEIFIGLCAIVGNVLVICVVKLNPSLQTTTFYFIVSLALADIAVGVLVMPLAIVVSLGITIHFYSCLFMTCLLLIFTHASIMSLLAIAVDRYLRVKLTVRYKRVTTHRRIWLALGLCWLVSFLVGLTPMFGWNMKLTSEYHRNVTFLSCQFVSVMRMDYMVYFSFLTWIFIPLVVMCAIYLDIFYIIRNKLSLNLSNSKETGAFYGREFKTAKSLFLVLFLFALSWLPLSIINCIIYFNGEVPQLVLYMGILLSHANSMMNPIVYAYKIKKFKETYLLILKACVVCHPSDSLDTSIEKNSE

[7] = target: T4, Adenosine receptor A1 (Rattus norvegicus); test: Percent displacement of [3H]CHA from Adenosine A1 receptor of rat brain cortical membrane at 250 uM
Summary of the method: (§5)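 Single-concentration inhibition of [3H]CHA binding to rat cerebral cortical membrane A1 receptors, reported as percent displacement at the stated test concentration. Nonspecific binding was determined with 10 μM 2-chloroadenosine.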

[8] = target: T3, Adenosine receptor A2b (Mus musculus); test: Inhibition against A2B-Adenosine Receptor in mouse NIH 3T3 fibroblast cell membranes; type: cell-based
Summary of the method: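 Functional adenylate cyclase assay in NIH 3T3 fibroblast cell membranes: test compounds antagonize NECA-induced stimulation of AC (cAMP accumulation). K_B is calculated with the Schild equation from the ratio of NECA EC50 values with and without antagonist.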

[9] = target: T4, Adenosine receptor A1 (Rattus norvegicus); test: Percent displacement of [3H]CHA from Adenosine A1 receptor of rat brain cortical membrane at 30 uM; summary of the method: as §5
[10] = target: T6, Adenosine receptor A3 (Homo sapiens) (UniProt P0DMS8); test: Percent displacement against human Adenosine A3 receptor expressed in HEK293 cells by displacing [125I]AB-MECA at 10 uM; type: cell-based
T6 sequence (whole entry): T5 sequence (P0DMS8 whole entry)

[11] = Water solubility was determined.; type: ADME
Summary of the method: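 A saturated aqueous solution was prepared and the undissolved residue filtered off. The filtrate was diluted with water and its UV absorbance read at λmax. Concentration was calculated from a previously determined calibration curve for each compound.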

[12] = target: T4, Adenosine receptor A1 (Rattus norvegicus); test: Percent displacement of [3H]CHA from Adenosine A1 receptor of rat brain cortical membrane at 10 uM; summary of the method: as §5
[13] = target: Adenosine receptor A2a (Rattus norvegicus) (UniProt P30543); test: Percent displacement of [3H]CGS-21680 from Adenosine A2A receptor of rat brain striatal membrane at 30 uM
Summary of the method: (§6)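 Single-concentration inhibition of [3H]CGS21680 binding to rat striatal membrane A2A receptors, reported as percent displacement at the stated test concentration. Nonspecific binding was defined with 20 μM 2-chloroadenosine.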

[14] = target: T6, Adenosine receptor A3 (Homo sapiens); test: Percent displacement against human recombinant Adenosine A3 receptor expressed in HEK293 cells by displacing [125I]AB-MECA at 100 uM; type: cell-based
[15] = target: T4, Adenosine receptor A1 (Rattus norvegicus); test: Percent displacement of [3H]CHA from Adenosine A1 receptor of rat brain cortical membrane at 3 uM; summary of the method: as §5
[16] = target: Adenosine receptor A2a (Rattus norvegicus) (UniProt P30543); test: Binding affinity against Adenosine A2A receptor by displacement of [3H]CGS-21680 radioligand in rat brain striatal membrane at 30 uM; type: cell membranes; summary of the method: as §6
Adenosine receptor A2a [17] = target: T1, Adenosine receptor A2a; test: as §1; type: cell-based, PC-12; summary of the method: as §3
Adenosine receptor A2b = target: T7, Adenosine receptor A2b (Mus musculus, UniProt Q60614); test: as §2; type: cell-based; summary of the method: as §3
T7 sequence (Q60614 whole entry): T3 sequence (whole entry)

Adenosine receptor A1 [18] = target: T2, Adenosine receptor A1; test: as §4
Summary of the method: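 Adenylate cyclase assay in rat fat cell membranes measuring antagonism of R-PIA-elicited AC inhibition. KB was obtained from the Schild equation, using the ratio of R-PIA IC50 values with and without antagonist.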

Chain of Adenosine receptor A2a (Rattus norvegicus) (P30543 whole entry): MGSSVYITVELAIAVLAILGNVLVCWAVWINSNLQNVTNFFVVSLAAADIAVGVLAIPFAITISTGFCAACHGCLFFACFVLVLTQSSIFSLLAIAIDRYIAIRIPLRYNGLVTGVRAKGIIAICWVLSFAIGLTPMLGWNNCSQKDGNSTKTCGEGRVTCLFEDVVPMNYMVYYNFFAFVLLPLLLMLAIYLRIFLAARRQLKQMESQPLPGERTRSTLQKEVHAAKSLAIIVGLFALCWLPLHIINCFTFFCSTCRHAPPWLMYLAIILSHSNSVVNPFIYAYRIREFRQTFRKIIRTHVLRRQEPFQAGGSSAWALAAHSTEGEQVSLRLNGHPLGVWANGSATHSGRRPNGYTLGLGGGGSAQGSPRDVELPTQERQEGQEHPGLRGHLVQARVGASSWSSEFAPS
T1 sequence (P30543 whole entry): as above

SMILES	pKi (Adenosine receptor A2a [1])	pKi (Adenosine receptor A1 [4])	further results
Cn1c(=O)c2c(nc(-c3ccccc3)n2C)n(C)c1=O			solubility [2]: 0.487 mM (≈ 132 µg/mL)
CN1C(=O)N2CCCN=C2c2c1ncn2C	4.55	4.36	
CCCn1c(=O)[nH]c(=O)c2nc[nH]c21			Kb [8]: 18 µM
C[C@@H]1CN=C2c3c(ncn3C)N(C)C(=O)N21	4.30	4.64	
Cn1c(=O)c2nc(/C=C/c3ccccc3)[nH]c2n(C)c1=O			solubility [2]: 0.00022 mM (≈ 0.0621 µg/mL)
Cn1c(=O)c2[nH]cnc2n(C)c1=O.O [THEOPHYLLINE]			solubility [2]: 44.4 mM; Kb [8]: 16 µM
CN1C(=O)N2CCN=C2c2c1nc(-c1ccccc1)n2C	4.69	5.01	solubility [2]: 1.45 mM (≈ 408 µg/mL); pKi (Adenosine receptor A3): 5.48
Cn1c(=O)c2c(nc(/C=C/c3ccccc3)n2C)n(C)c1=O			solubility [2]: 0.0028 mM (≈ 0.83 µg/mL)
CN1C(=O)N2CCN=C2c2c1ncn2C	4.68	4.10	Displacement [10]: 40%; solubility [11]: 1210 mM (≈ 248000 µg/mL)
CN1C(=O)N2CCCCC/N=C\2c2c1ncn2C	4.29	4.22	
CC[C@@H]1CN2C(=O)N(C)c3nc(-c4ccccc4)n(C)c3C2=N1	4.44	4.76	
Cn1c(=O)c2c(ncn2C)n(C)c1=O			Kb [5]: 25 µM
C[C@H]1CN2C(=O)N(C)c3ncn(C)c3C2=N1			Displacement [12]: 10%; Displacement [13]: 46%
CC[C@@H]1CN2C(=O)N(C)c3ncn(C)c3C2=N1	4.55	4.12	
C[C@@H]1CN2C(=O)N(C)c3ncn(C)c3C2=N1			Displacement [15]: 14%; Displacement [16]: 12%
Cn1cnc2c1C1=NCCN1C(=O)N2	4.39	4.18	
Cn1c(=O)[nH]c2nc(-c3ccccc3)n(C)c2c1=O			Kb [3]: 5.7 µM; Kb [5]: 5.2 µM; Kb [6]: 0.32 µM
CC1CN=C2c3c(ncn3C)N(C)C(=O)N21 (configuration not stated)	4.19	4.23	
CCC1CN2C(=O)N(C)c3nc(-c4ccccc4)n(C)c3C2=N1 (configuration not stated)	4.72	5.21	Displacement [10]: 17%

Now from value to molecule, other results behind:

pKi (Adenosine receptor A2a [1])	pKi (Adenosine receptor A1 [4])	SMILES	further results
6.08		Cn1c(=O)c2[nH]c(-c3ccccc3)nc2n(C)c1=O [8-PHENYL THEOPHYLLINE]	
6.37	4.83	CC[C@H]1CN2C(=O)N(C)c3nc(/C=C/c4ccccc4)n(C)c3C2=N1	Kb [3]: 1 µM; Kb [5]: 3.7 µM; Kb [6]: 33 µM; pKi (Adenosine receptor A3): 4.51
4.96		CC[C@H]1CN2C(=O)N(C)c3ncn(C)c3C2=N1	Displacement [7]: 50%
4.79		Cn1cnc2c1C1=NCCN1C(=O)N2Cc1ccccc1	Displacement [9]: 24%
4.73	4.70	CN1C(=O)N2CCCCN=C2c2c1ncn2C	
4.92	4.15	C[C@H]1CN=C2c3c(ncn3C)N(C)C(=O)N21	
4.92	4.98	CN1C(=O)N2CCCN=C2c2c1nc(Cl)n2C	
5.68	6.36	CC[C@@H]1CN2C(=O)N(C)c3nc(-c4ccccc4)[nH]c3C2=N1	Kb [3]: 2.5 µM; Kb [5]: 2.1 µM; Kb [6]: 0.43 µM
6.05	6.02	CC[C@@H]1CN2C(=O)N(C)c3[nH]c(/C=C/c4ccccc4)nc3C2=N1	pKi (Adenosine receptor A3): 6.19
6.26	4.66	CC[C@@H]1CN2C(=O)N(C)c3nc(/C=C/c4ccccc4)n(C)c3C2=N1	pKi (Adenosine receptor A3): 5.77
5.48	6.94	CC[C@H]1CN2C(=O)N(C)c3[nH]c(-c4ccccc4)nc3C2=N1	Kb [3]: 4.3 µM; Kb [5]: 7.6 µM; Kb [6]: 0.063 µM
6.17	6.14	CC[C@H]1CN2C(=O)N(C)c3[nH]c(/C=C/c4ccccc4)nc3C2=N1	
4.79		CCC1CN2C(=O)N(C)c3ncn(C)c3C2=N1 (configuration not stated)	Displacement [7]: 46%; Displacement [14]: 28%
4.92	5.74	Cn1c(-c2ccccc2)nc2c1C1=NCCN1C(=O)N2	KB (Adenosine receptor A2a [17]): 17.2 µM; KB (Adenosine receptor A2b): 7 µM; KB (Adenosine receptor A1 [18]): 500 nM; pKi (Adenosine receptor A3): 7.33
5.51	6.58	CCC1CN2C(=O)N(C)c3[nH]c(-c4ccccc4)nc3C2=N1 (configuration not stated)	
4.79	5.33	CC[C@H]1CN2C(=O)N(C)c3nc(-c4ccccc4)n(C)c3C2=N1	
